# How the values were obtained:
# [1] = tested on: Trichophyton mentagrophytes; assay: Antifungal activity against Trichophyton mentagrophytes PMC 6503 after 72 hrs by CLSI broth microdilution method; type: functional; settings: PMC 6503, 72 h
# In short: (§1)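 Dermatophytes tested by CLSI broth microdilution for filamentous fungi (M38-A2). Serial two-fold dilutions of DMSO-dissolved compound in RPMI 1640, final 0.125–64. Inoculum was 0.4–5 × 10^4 CFU mL−1, incubated at 35 °C and read at 72 h. MIC80 is the lowest concentration giving ≥80% growth inhibition versus growth control. Median of five replicates, plus geometric mean.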
# Cryptococcus neoformans [2] = assay: Antifungal activity against Cryptococcus neoformans PMC 2115 after 72 hrs by CLSI broth microdilution method; type: functional; settings: PMC 2115, 72 h
# In short: (§2)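 Cryptococcus neoformans tested by CLSI broth microdilution in RPMI 1640, with serial two-fold dilutions from DMSO stocks at 100× the top concentration, final 0.125–64. Inoculum was 1.0–1.5 × 10^3 cells mL−1 at 35 °C, with growth read at 72 h. MIC is the lowest concentration with ≥50% growth inhibition versus control. Median of five replicates, plus geometric mean.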
# Candida albicans [3] = assay: Antifungal activity against Candida albicans ATCC 10231 after 48 hrs by CLSI broth microdilution method; type: functional; settings: ATCC 10231, 48 h
# In short: (§3)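 Yeast CLSI broth microdilution (M27-A3). Compounds dissolved in DMSO at 100× the top test concentration, then diluted as serial two-fold dilutions in RPMI 1640 to final 0.125–64. Inoculum was 1.0–1.5 × 10^3 cells mL−1, incubated at 35 °C and read for growth at 48 h. MIC is the lowest concentration giving ≥50% growth inhibition versus growth control. Reported as the median of five replicates and as the geometric mean.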
# Nakaseomyces glabratus [4] = assay: Antifungal activity against Candida glabrata PMC 0851R after 48 hrs by CLSI broth microdilution method; type: functional; in short: as §3
# Nannizzia gypsea [5] = assay: Antifungal activity against Microsporum gypseum PMC 7303 after 72 hrs by CLSI broth microdilution method; type: functional; settings: PMC 7303, 72 h; in short: as §1
# Cryptococcus neoformans [6] = assay: Antifungal activity against Cryptococcus neoformans PMC 2103 after 72 hrs by CLSI broth microdilution method; type: functional; settings: PMC 2103, 72 h; in short: as §2
# Candida albicans [7] = assay: Antifungal activity against Candida albicans ATCC 20891 after 48 hrs by CLSI broth microdilution method; type: functional; settings: ATCC 20891, 48 h; in short: as §3
# [8] = tested on: Trichophyton mentagrophytes; assay: Antifungal activity against Trichophyton mentagrophytes PMC 6552 after 72 hrs by CLSI broth microdilution method; type: functional; settings: PMC 6552, 72 h; in short: as §1
# Cryptococcus neoformans [9] = assay: Antifungal activity against Cryptococcus neoformans PMC 2123 after 72 hrs by CLSI broth microdilution method; type: functional; settings: PMC 2123, 72 h; in short: as §2
# Pichia kudriavzevii [10] = assay: Antifungal activity against Candida krusei PMC 0613 after 48 hrs by CLSI broth microdilution method; type: functional; settings: PMC 0613, 48 h; in short: as §3
# Candida albicans [11] = assay: Antifungal activity against Candida albicans PMC 1011 after 48 hrs by CLSI broth microdilution method; type: functional; settings: PMC 1011, 48 h; in short: as §3
# Candida parapsilosis [12] = assay: Antifungal activity against Candida parapsilosis DSM 11224 after 48 hrs by CLSI broth microdilution method; type: functional; settings: Lodderomyces parapsilosis, DSM 11224, 48 h; in short: as §3
# Cryptococcus neoformans [13] = assay: Antifungal activity against Cryptococcus neoformans PMC 2111 after 72 hrs by CLSI broth microdilution method; type: functional; settings: PMC 2111, 72 h; in short: as §2
# [14] = tested on: Trichophyton mentagrophytes; assay: Antifungal activity against Trichophyton mentagrophytes PMC 6509 after 72 hrs by CLSI broth microdilution method; type: functional; settings: PMC 6509, 72 h; in short: as §1
# [15] = tested on: Trichophyton mentagrophytes; assay: Antifungal activity against Trichophyton mentagrophytes PMC 6515 after 72 hrs by CLSI broth microdilution method; type: functional; settings: PMC 6515, 72 h; in short: as §1
# Nakaseomyces glabratus [16] = assay: Antifungal activity against Candida glabrata PMC 0850R after 48 hrs by CLSI broth microdilution method; type: functional; in short: as §3
# Candida albicans [17] = assay: Antifungal activity against Candida albicans ATCC 10261 after 48 hrs by CLSI broth microdilution method; type: functional; settings: ATCC 10261, 48 h; in short: as §3
# Cryptococcus neoformans [18] = assay: Antifungal activity against Cryptococcus neoformans DSM 11959 after 72 hrs by CLSI broth microdilution method; type: functional; settings: DSM 11959, 72 h; in short: as §2
# Candida tropicalis [19] = assay: Antifungal activity against Candida tropicalis DSM 11953 after 48 hrs by CLSI broth microdilution method; type: functional; settings: DSM 11953, 48 h; in short: as §3
# Nakaseomyces glabratus [20] = assay: Antifungal activity against Candida glabrata PMC 0807 after 48 hrs by CLSI broth microdilution method; type: functional; settings: PMC 0807, 48 h; in short: as §3
# Nakaseomyces glabratus [21] = assay: Antifungal activity against Candida glabrata PMC 0852R after 48 hrs by CLSI broth microdilution method; type: functional; in short: as §3
# Cryptococcus neoformans [22] = assay: Antifungal activity against Cryptococcus neoformans PMC 2102 after 72 hrs by CLSI broth microdilution method; type: functional; settings: PMC 2102, 72 h; in short: as §2
# Candida tropicalis [23] = assay: Antifungal activity against Candida tropicalis PMC 0910 after 48 hrs by CLSI broth microdilution method; type: functional; settings: PMC 0910, 48 h; in short: as §3
# Pichia kudriavzevii [24] = assay: Antifungal activity against Candida krusei DSM 6128 after 48 hrs by CLSI broth microdilution method; type: functional; settings: DSM 6128, 48 h; in short: as §3
# Candida albicans [25] = assay: Antifungal activity against Candida albicans ATCC 76615 after 48 hrs by CLSI broth microdilution method; type: functional; settings: ATCC 76615, 48 h; in short: as §3
# Nakaseomyces glabratus [26] = assay: Antifungal activity against Candida glabrata PMC 0805 after 48 hrs by CLSI broth microdilution method; type: functional; settings: PMC 0805, 48 h; in short: as §3
# Nannizzia gypsea [27] = assay: Antifungal activity against Microsporum gypseum PMC 7331 after 72 hrs by CLSI broth microdilution method; type: functional; settings: PMC 7331, 72 h; in short: as §1
# [28] = tested on: Trichophyton mentagrophytes; assay: Antifungal activity against Trichophyton mentagrophytes PMC 6531 after 72 hrs by CLSI broth microdilution method; type: functional; settings: PMC 6531, 72 h; in short: as §1
# Candida albicans [29] = assay: Antifungal activity against Candida albicans PMC 1040R after 48 hrs by CLSI broth microdilution method; type: functional; in short: as §3
# Candida albicans [30] = assay: Antifungal activity against Candida albicans ATCC 90028 after 48 hrs by CLSI broth microdilution method; type: functional; settings: ATCC 90028, 48 h; in short: as §3
# Candida albicans [31] = assay: Antifungal activity against Candida albicans PMC 1042R after 48 hrs by CLSI broth microdilution method; type: functional; in short: as §3
# Candida parapsilosis [32] = assay: Antifungal activity against Candida parapsilosis ATCC 22019 after 48 hrs by CLSI broth microdilution method; type: functional; settings: Lodderomyces parapsilosis, ATCC 22019, 48 h; in short: as §3
# Nakaseomyces glabratus [33] = assay: Antifungal activity against Candida glabrata PMC 0853R after 48 hrs by CLSI broth microdilution method; type: functional; in short: as §3
# Candida albicans [34] = assay: Antifungal activity against Candida albicans ATCC 24433 after 48 hrs by CLSI broth microdilution method; type: functional; settings: ATCC 24433, 48 h; in short: as §3
# Candida albicans [35] = assay: Antifungal activity against Candida albicans ATCC 3153 after 48 hrs by CLSI broth microdilution method; type: functional; settings: ATCC 3153, 48 h; in short: as §3
# Cryptococcus neoformans [36] = assay: Antifungal activity against Cryptococcus neoformans PMC 2136 after 72 hrs by CLSI broth microdilution method; type: functional; settings: PMC 2136, 72 h; in short: as §2
# Nannizzia gypsea [37] = assay: Antifungal activity against Microsporum gypseum DSM 3824 after 72 hrs by CLSI broth microdilution method; type: functional; settings: DSM 3824, 72 h; in short: as §1
# Candida albicans [38] = assay: Antifungal activity against Candida albicans PMC 1041R after 48 hrs by CLSI broth microdilution method; type: functional; in short: as §3
# [39] = Cytotoxicity against human A549 cells after 48 hrs by MTT assay; type: cell-based
# In short: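 A549 cells (ATCC CCL-185) seeded at 2 × 10^4/well in phenol-red-free RPMI 1640 with 10% FBS, L-glutamine, penicillin and streptomycin, at 37 °C and 5% CO2. Exposed 48 h to DMSO-dissolved compounds (final 16–256; at least five concentrations, triplicate). MTT added for 3–4 h, crystals solubilized, OD read at 570 nm. CC50 taken versus the DMSO control. Mean ± SD of two independent experiments.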
# [40] = tested on: Trichophyton mentagrophytes; assay: Antifungal activity against Trichophyton mentagrophytes DSM 4870 after 72 hrs by CLSI broth microdilution method; type: functional; settings: DSM 4870, 72 h; in short: as §1
# Cryptococcus neoformans [41] = assay: Antifungal activity against Cryptococcus neoformans PMC 2107 after 72 hrs by CLSI broth microdilution method; type: functional; settings: PMC 2107, 72 h; in short: as §2
smiles,measurement,setting,value
O=C(OC(Cn1ccnc1)c1ccc(Cl)cc1)N1CCN(c2ccc(Cl)cc2)CC1 (stereo unspecified),MIC80,[1],2 µg/mL
same,MIC50,Cryptococcus neoformans [2],4 µg/mL
same,MIC50,Candida albicans [3],0.5 µg/mL
same,MIC50,Nakaseomyces glabratus [4],8 µg/mL
same,MIC80,Nannizzia gypsea [5],2 µg/mL
same,MIC50,Cryptococcus neoformans [6],4 µg/mL
same,MIC50,Candida albicans [7],0.5 µg/mL
same,MIC80,[8],1 µg/mL
same,MIC50,Cryptococcus neoformans [9],4 µg/mL
same,MIC50,Pichia kudriavzevii [10],1 µg/mL
same,MIC50,Candida albicans [11],0.25 µg/mL
same,MIC50,Candida parapsilosis [12],1 µg/mL
same,MIC50,Cryptococcus neoformans [13],2 µg/mL
same,MIC80,[14],8 µg/mL
same,MIC80,[15],4 µg/mL
same,MIC50,Nakaseomyces glabratus [16],8 µg/mL
same,MIC50,Candida albicans [17],0.5 µg/mL
same,MIC50,Cryptococcus neoformans [18],2 µg/mL
same,MIC50,Candida tropicalis [19],4 µg/mL
same,MIC50,Nakaseomyces glabratus [20],8 µg/mL
same,MIC50,Nakaseomyces glabratus [21],4 µg/mL
same,MIC50,Cryptococcus neoformans [22],4 µg/mL
same,MIC50,Candida tropicalis [23],4 µg/mL
same,MIC50,Pichia kudriavzevii [24],4 µg/mL
same,MIC50,Candida albicans [25],2 µg/mL
same,MIC50,Nakaseomyces glabratus [26],1 µg/mL
same,MIC80,Nannizzia gypsea [27],2 µg/mL
same,MIC80,[28],8 µg/mL
same,MIC50,Candida albicans [29],32 µg/mL
same,MIC50,Candida albicans [30],0.5 µg/mL
same,MIC50,Candida albicans [31],4 µg/mL
same,MIC50,Candida parapsilosis [32],1 µg/mL
same,MIC50,Nakaseomyces glabratus [33],4 µg/mL
same,MIC50,Candida albicans [34],1 µg/mL
same,MIC50,Candida albicans [35],0.5 µg/mL
same,MIC50,Cryptococcus neoformans [36],4 µg/mL
same,MIC80,Nannizzia gypsea [37],8 µg/mL
same,MIC50,Candida albicans [38],8 µg/mL
same,CC50 at 48 h,[39],82.2 µg/mL
same,MIC80,[40],8 µg/mL
same,MIC50,Cryptococcus neoformans [41],4 µg/mL

# — ChEMBL document CHEMBL3286116, “Synthesis, biological evaluation and structure-activity correlation study of a series of imidazol-based compounds as Candida albicans inhibitors” (Eur J Med Chem, 2014)
